High-throughput results as filed in PubChem BioAssay.
OX1R antag-1: antagonists of human orexin 1 receptor (OX1R). OX1R-expressing cells, FRET antagonist read-out. inhibition, % at 6.6 µM. AID 485270. 1.8% of 330,000 active. O43613; in the data active means inhibition mostly above about 38%, no sharp cut-off; inactive means mostly below about 40%
Target sequence (O43613 whole entry, looked up): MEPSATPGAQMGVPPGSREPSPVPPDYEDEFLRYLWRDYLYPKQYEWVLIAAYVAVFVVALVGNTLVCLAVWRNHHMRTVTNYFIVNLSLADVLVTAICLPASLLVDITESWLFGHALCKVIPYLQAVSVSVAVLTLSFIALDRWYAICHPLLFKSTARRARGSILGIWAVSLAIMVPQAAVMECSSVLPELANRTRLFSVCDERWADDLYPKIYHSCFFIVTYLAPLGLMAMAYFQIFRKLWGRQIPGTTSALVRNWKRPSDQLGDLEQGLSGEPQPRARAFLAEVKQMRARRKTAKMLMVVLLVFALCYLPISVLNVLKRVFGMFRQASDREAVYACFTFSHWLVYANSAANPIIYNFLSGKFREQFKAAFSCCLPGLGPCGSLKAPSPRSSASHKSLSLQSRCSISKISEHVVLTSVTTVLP
CHO parental Ca: signal in parental CHO cells, OX1R antagonist counter-screen | parental CHO-K1, ATP-induced calcium, Fluo-8 fluorescence | 0.63% of 330,000 active | inhibition, % at 5.6 µM;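 active means inhibition above that plate's mean sample inhibition plus 3 SD, cut at about 26% in these data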
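Material: parental CHO cells / Compound: single nominal dose of 5.6 µM per compound / Signal: Fluo-8 fluorescence / Replicates: singlicate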
GPR7 antagonist: antagonists of human GPR7 (neuropeptides B/W receptor 1). P48145. GPR7-expressing cells, fluorescence antagonist assay. inhibition, % at 4.4 µM. 1.1% of 290,000 active; in the data active means inhibition above about 16%, passing the limit was not always enough;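 further: cells stimulated with the agonist NPW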
Target sequence (P48145 whole entry, looked up): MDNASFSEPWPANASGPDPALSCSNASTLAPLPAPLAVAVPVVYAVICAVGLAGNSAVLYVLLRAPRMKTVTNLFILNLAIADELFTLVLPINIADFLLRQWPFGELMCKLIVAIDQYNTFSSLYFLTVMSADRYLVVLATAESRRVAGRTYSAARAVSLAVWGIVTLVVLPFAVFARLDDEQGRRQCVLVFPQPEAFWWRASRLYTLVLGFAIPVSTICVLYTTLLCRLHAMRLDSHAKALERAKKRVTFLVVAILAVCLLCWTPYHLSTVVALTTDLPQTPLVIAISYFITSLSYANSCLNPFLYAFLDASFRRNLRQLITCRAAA
TAAR1 antagonist: human TAAR1 antagonism | CHO RD-HGA16 TAAR1, Fluo-8 calcium fluorescence, antagonist | 1.5% of 360,000 active | inhibition, % at 3 µM | Q96RJ0;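 active means inhibition above a per-plate cutoff, the mean inhibition of test compounds on that plate plus 3 SD, cut at about 49% in these data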
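System: CHO RD-HGA16 cells bearing hTAAR1. Reagent: EC80 β-phenethylamine stimulus. Schedule: seeding 17-24 h prior, 75-min 37 °C, 30-min RT dye loading. Signal: Fluo-8 intracellular calcium dye fluorescence, real-time kinetic reads. Read-out: % inhibition from peak post-agonist over basal fluorescence ratio. Benchmarks: vehicle wells and EC80 agonist wells. Replicates: n of 1.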
OX1R antag-2: human HCRTR1 antagonism; O43613; CHO/OX1R cells, Fluo-8 calcium fluorescence, orexin A; AID 434989; 0.43% of 330,000 active; inhibition, % at 5 µM;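 active means inhibition above its plate's threshold, mean inhibition of all tested compounds on the plate plus 3 SD, cut at about 37% in these data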
TAAR1 ag: agonists of human TAAR1; AID 624467; 0.99% of 360,000 active; Q96RJ0; activation, % at 3 µM; CHO RD-HGA16 TAAR1, Fluo-8 calcium fluorescence; vehicle wells 0%, saturating PEA agonist 100%;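 active means activation above the mean activation of all test compounds in the run plus 3 SD, cut at about 38% in these data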
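Test system: RD-HGA16 (CHO) cells co-expressing Gα16 and hTAAR1 | Doses: Single dose, 3 µM | Schedule: 17-24 h seeding, 75 min 37 °C dye, 30 min RT | Evaluation: % activation from peak over basal fluorescence ratio, DMSO-to-PEA scaled | Technique: Kinetic Fluo-8 calcium fluorescence | Benchmarks: Low control DMSO, high control PEA (EC100)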
TAAR1 ag conf: human TAAR1 agonism, confirmed. CHO RD-HGA16 TAAR1, Fluo-8 calcium fluorescence; scaled: DMSO 0%, maximal phenethylamine 100%. 82% of 2,400 active. activation, % at 3 µM. shares compounds with TAAR1 ag. AID 651783;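 active means activation above a cutoff set at the run's mean compound activation plus 3 SD, cut at about 39% in these data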
Ga16 ag counter: nonselective agonism, TAAR1 counter-screen | shares compounds with TAAR1 ag | CHO-Ga16 parental, Fluo-8 calcium fluorescence; normalized to maximal ATP response, DMSO zero | activation, % at 3 µM | 50% of 2,400 active | AID 651787;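 active means activation above the run cutoff, the mean activation over all tested wells plus 3 SD, cut at about 12% in these data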
TAAR1 desensitize: counter-screen for human TAAR1 agonists: agonists that desensitize TAAR1 | shares compounds with TAAR1 ag | CHO RD-HGA16 hTAAR1, Fluo-8 calcium, beta-PEA response inhibition | inhibition, % at 3 µM | 46% of 2,400 active | AID 651951;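 active means inhibition above the run cutoff, the mean inhibition of all test compounds plus 3 SD, cut at about 49% in these data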;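 further: beta-PEA stimulus applied at its EC80; loss of beta-PEA calcium signal after compound pretreatment read as receptor desensitization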
Ga16 nonsel ant: nonselective Ga16 antagonist in TAAR1 agonist counter-screen; inhibition, % at 3 µM; shares compounds with TAAR1 ag; CHO-Ga16 ATP-induced calcium, Fluo-8 fluorescence; 39% of 2,400 active;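 active means inhibition above the plate's mean compound inhibition plus 3 SD, computed per plate, cut at about 22% in these data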
A number is an active result; 0 = inactive; - = no result given. Shown are actives, neighbours in structure and some others; about 4.6% of the full set was active somewhere.

SMILES	OX1R antag-1	CHO parental Ca	GPR7 antagonist	TAAR1 antagonist	OX1R antag-2	TAAR1 ag	TAAR1 ag conf	Ga16 ag counter	TAAR1 desensitize	Ga16 nonsel ant
CCCCOc1ccc(C(=O)Nc2ccc(N3CCN(C)CC3)cc2)cc1	0	0	0	0	0	48	68	0	68	0
Nc1nonc1-n1nnc(C(=O)N/N=C/c2ccco2)c1-c1ccccc1	0	0	0	0	0	100	72	47	0	0
CC(Nc1nc(-c2ccccc2)nc2ccccc12)c1ccccc1 (stereo not given)	0	0	0	0	0	0	-	-	-	-
CCN1CNC(=S)N(CCc2ccccc2)C1	0	0	0	0	0	0	-	-	-	-
Cc1ccc(NC(=S)N2CCc3[nH]c4ccccc4c3C2)cc1	0	0	0	64	0	69	49	0	0	0
CC(C)c1cc(=O)oc2c3c4c(cc12)CCCN4CCC3	0	0	0	0	0	0	-	-	-	-
Cc1ccccc1NC(=O)CN1C(=O)NC2(CCc3ccccc32)C1=O (stereo not given)	0	0	-	0	0	0	-	-	-	-
CCCCC(=O)Nc1ncc([N+](=O)[O-])s1	0	0	0	0	0	0	-	-	-	-
COc1ccc(CCC(C)NCc2ccc(Cl)c(Cl)c2)cc1 (stereo not given)	0	0	0	0	0	0	-	-	-	-
CCOc1ccc(-c2c(C(=O)N/N=C/c3ccc(OC)cc3)nnn2-c2nonc2N)cc1	0	0	0	0	0	50.9	47.5	22.9	0	0
CC(=O)c1c(C)oc2ccc(N(C(C)=O)S(=O)(=O)c3ccc(F)cc3C)cc12	0	0	0	0	0	0	-	-	-	-
CC1CCN(C(=O)C2CCCN(c3ncnc4c3nc3n4CCCCC3)C2)CC1 (stereo not given)	0	0	0	0	0	0	-	-	-	-
N#C/C(=C\c1cccs1)C(=O)c1ccccc1Cl	0	0	0	54	0	59	53	33	72	59
COc1cccc(-c2c(C(=O)N/N=C(\C)c3cccs3)nnn2-c2nonc2N)c1	0	0	0	86.9	0	140.3	115.0	83.9	77.9	27.6
COc1ccc(-c2c(C)c3ccc(O)cc3oc2=O)cc1	0	0	0	0	0	0	-	-	-	-
COc1cc(/C=C2/C(=O)c3cccc([N+](=O)[O-])c3C2=O)c(Br)cc1O	0	0	0	0	0	50	0	28	0	46
CCCn1c(NC(=O)C2COc3ccccc3O2)nc2ccccc21 (stereo not given)	0	0	0	49	0	51	0	0	0	0
Cc1ccccc1NC(=S)N(C)CCc1ccccn1	0	0	0	0	0	58	61	0	0	0
Cc1ccc(NS(=O)(=O)c2ccc(NC(=O)C(C)Sc3ccc(Cl)cc3)cc2)c(C)c1 (stereo not given)	0	0	0	0	0	51	0	0	0	26
COc1ccc(NC(=O)c2nc[nH]c2C(=O)NCCCCCNC(=O)OC(C)(C)C)cc1	0	0	-	-	0	-	-	-	-	-
CCCCCCCCN1C(=O)[C@H](CC(=O)NCCc2ccccc2OC)C[C@@]2(C(=O)OCC)CCC=C12	-	-	-	0	-	59	80	0	0	0
O=C(NCC1CC1)c1cc(-c2ccccc2)nn1CC1CC(c2cccnc2)=NO1 (stereo not given)	0	0	-	0	0	0	-	-	-	-
CCCCN(C(=O)c1oc2ccc(OCC)cc2c1C)c1c(N)n(CC(C)C)c(=O)[nH]c1=O	0	0	-	0	0	0	-	-	-	-
O=S(=O)(Nc1ccc2c(c1)OCCO2)c1c(F)cccc1F	0	0	0	0	0	0	-	-	-	-
CC(C)(C)n1ncc2c(=O)n(CC(=O)N3CCN(c4ccccc4)CC3)cnc21	-	-	0	0	-	0	-	-	-	-
SMILES	OX1R antag-1	CHO parental Ca	GPR7 antagonist	TAAR1 antagonist	OX1R antag-2	TAAR1 ag	TAAR1 ag conf	Ga16 ag counter	TAAR1 desensitize	Ga16 nonsel ant
Cc1cc2nc3n(c2cc1C)CC1CC(C(=O)NCCc2cccs2)N(C)C31 (stereo not given)	0	0	-	69	0	101	81	0	71	0
O=C(CSc1nc2ccccc2[nH]1)NC1CCCc2ccccc21 (stereo not given)	0	0	0	0	0	0	-	-	-	-
CCOc1ccc([C@@H]2CC=C(C(=O)O)CN2S(=O)(=O)c2ccc(C)cc2)cc1	0	0	-	0	0	0	-	-	-	-
CCCN1C(=O)c2cccc3c(N4CCCCC4)ccc(c23)C1=O	0	0	0	0	0	0	-	-	-	-
O=C(N/N=C/c1cc(Br)cc([N+](=O)[O-])c1O)c1ccc(NC(=O)c2ccc(F)cc2)cc1	0	0	0	0	0	0	-	-	-	-
Cc1ccc(NC(=S)N2CCN(S(=O)(=O)c3c(F)cccc3F)CC2)cc1C	0	0	0	0	0	0	-	-	-	-
Cc1ccc(S(=O)(=O)N2CCCCC2)cc1NC(=O)COC(=O)c1ccc(O)cc1	0	0	0	0	0	0	-	-	-	-
O=Cc1cccc2ccc3cccc(C(=O)O)c3c12	0	0	-	0	0	0	-	-	-	-
O=C1S/C(=C\c2ccc(N3CCOCC3)o2)C(=O)N1c1ccccc1	0	0	0	83	0	209	140	163	82	87
Cn1c(CNC(=O)CCNC(=O)c2cccc(F)c2)cc(=O)n(C)c1=O	0	0	0	0	0	0	-	-	-	-
O=[N+]([O-])c1cccc(NC(=S)N2CCc3ccccc3C2)c1	0	0	0	0	0	55	50	0	0	0
CCCCc1nc2ccccc2n2cc3c(=O)n(C)c(=O)n(C)c3c12	-	-	0	-	-	-	-	-	-	-
CCn1cc(S(=O)(=O)NCCc2ccccc2OC)cn1	0	0	0	0	0	46	59	0	0	0
CC1CCN(c2ncnc3c2cnn3Cc2ccc(Cl)cc2)CC1	0	0	0	0	0	51	38	20	0	0
COc1ccccc1S(=O)(=O)Cc1ccc(C(=O)N2CCN(c3ccc(C)cc3)C(C)C2)o1 (stereo not given)	0	0	0	0	0	0	-	-	-	-
O=C(Nc1ccccc1)Nc1nc(-c2ccc(Cl)cc2)cs1	0	0	0	0	0	0	-	-	-	-
COc1ccccc1N1CCN(CC(=O)Nc2c(C)n[nH]c2C)CC1	0	0	0	0	0	0	-	-	-	-
Cc1ccc(NS(=O)(=O)c2ccc(C(=O)N3CC(C)CC(C)C3)cc2)cc1 (stereo not given)	0	64	-	102	63	141	128	91	106	89
COc1ccc(-n2ncc(C(=O)NC3CC3)c2C2CCN(C(=O)OC(C)(C)C)CC2)cc1	0	0	0	0	0	0	-	-	-	-
CC(C)OC(=O)c1cccc(NC(=O)c2ccccc2)c1	0	0	0	0	0	0	-	-	-	-
